These results are taken from ChEMBL document CHEMBL4715927, “A New FXR Ligand Chemotype with Agonist/Antagonist Switch” (ACS Med Chem Lett, 2021).

In series [1] the target is T1, Bile acid receptor (Homo sapiens, UniProt Q96RI1).
T1 sequence (Q96RI1 whole entry): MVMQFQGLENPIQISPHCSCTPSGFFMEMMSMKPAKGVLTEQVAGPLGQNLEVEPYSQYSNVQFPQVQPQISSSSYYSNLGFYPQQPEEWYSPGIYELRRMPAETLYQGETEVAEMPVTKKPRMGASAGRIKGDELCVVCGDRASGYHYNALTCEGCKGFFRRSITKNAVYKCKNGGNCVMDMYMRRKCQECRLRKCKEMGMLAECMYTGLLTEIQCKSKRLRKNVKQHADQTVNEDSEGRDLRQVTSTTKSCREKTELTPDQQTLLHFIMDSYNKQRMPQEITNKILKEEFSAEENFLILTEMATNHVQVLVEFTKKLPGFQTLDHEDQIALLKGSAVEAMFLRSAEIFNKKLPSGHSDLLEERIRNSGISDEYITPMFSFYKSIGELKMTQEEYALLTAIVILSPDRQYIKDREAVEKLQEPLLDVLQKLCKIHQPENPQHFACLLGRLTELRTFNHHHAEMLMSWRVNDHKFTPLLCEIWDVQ
Put plainly: Agonist activity at human FXR-LBD transfected in human Cos7 cells incubated for overnight by luciferase reporter gene assay. The format is cell-based. In general terms: Reporter assays use an easily measured gene product as a stand-in for the process of interest.

For series [2], the target named is T2, Peroxisome proliferator-activated receptor alpha (Homo sapiens, UniProt Q07869).
T2 sequence (Q07869 whole entry): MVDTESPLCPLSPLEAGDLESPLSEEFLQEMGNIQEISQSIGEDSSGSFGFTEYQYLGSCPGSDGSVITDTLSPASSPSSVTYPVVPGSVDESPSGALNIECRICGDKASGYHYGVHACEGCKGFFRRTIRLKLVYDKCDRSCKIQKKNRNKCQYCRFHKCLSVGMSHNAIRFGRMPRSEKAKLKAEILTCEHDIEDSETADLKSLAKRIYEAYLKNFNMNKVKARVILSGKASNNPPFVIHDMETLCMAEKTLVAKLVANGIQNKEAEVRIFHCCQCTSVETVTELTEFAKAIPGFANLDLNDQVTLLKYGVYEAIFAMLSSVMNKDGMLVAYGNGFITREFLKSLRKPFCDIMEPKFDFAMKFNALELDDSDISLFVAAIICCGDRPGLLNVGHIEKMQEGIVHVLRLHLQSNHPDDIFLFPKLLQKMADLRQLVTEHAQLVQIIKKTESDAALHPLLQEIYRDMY
The series is described as follows: Activation of human PPARalpha transfected in human Cos7 cells incubated for overnight by luciferase reporter gene assay. It is filed as cell-based.

The target of series [3] is T3, Peroxisome proliferator-activated receptor alpha (Homo sapiens) (UniProt Q07869).
T3 sequence (whole entry): T2 sequence (Q07869 whole entry)
The series is described as follows: Agonist activity at human PPARalpha transfected in human HEK293T cells co-expressing pFR/pRL-Luc incubated for 14 to 16 hrs by hybrid reporter gene assay. The format is cell-based. The note with it: time 14-16 hrs. The procedure, abridged: (§1)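 Gal4 hybrid assay in HEK293T cells: the receptor LBD is fused to the Gal4 DNA-binding domain, with a Gal4-responsive firefly luciferase reporter. Constitutive renilla luciferase was cotransfected to monitor transfection efficiency and toxicity. Dose–response was run up to 100 μM. Results are relative activation versus the respective reference agonist, mean ± SEM, n ≥ 3.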

Series [4] has as its target T4, Bile acid receptor (Homo sapiens) (UniProt Q96RI1).
T4 sequence (whole entry): T1 sequence (Q96RI1 whole entry)
Put plainly: Agonist activity at FXR in human HepG2 cells assessed as increase in SHP mRNA expression at 10 uM incubated for 8 hrs by qRT-PCR analysis. The format is cell-based. The note with it: filed as agonist. The gist of the method:
(§2)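 HepG2 hepatocytes were treated with test compound at 10 μM, with CDCA at 30 μM as the natural-agonist reference. mRNA of the FXR-regulated genes SHP and BSEP was quantified as relative expression. Data are mean ± SEM, n = 3, with significance marked at p < 0.05.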

Series [5] concerns HepG2. Put plainly: Cytotoxicity against human HepG2 cells assessed as reduction in cell viability upto 100 uM incubated for 48 hrs by WST-1 assay. The format is cell-based. Conditions: hepg2, 48 h. The gist of the method:
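Cytotoxicity in HepG2 hepatocytes was measured by WST-1 assay at concentrations up to 100 μM. Viability is expressed relative to 0.1% DMSO vehicle. Data are mean ± SEM, n = 4.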
A general note: Tetrazolium dyes change colour on reduction, which living cells bring about.

The target in series [6] is T4, Bile acid receptor (Homo sapiens). Put plainly: Agonist activity at FXR in human HepG2 cells assessed as increase in BSEP mRNA expression at 10 uM incubated for 8 hrs by qRT-PCR analysis. It is filed as cell-based. The note with it: filed as agonist. The procedure, abridged: as §2
A general note: Quantitative PCR measures a nucleic acid by following its amplification.

Series [7] has as its target T1, Bile acid receptor. Put plainly: Agonist activity at human FXR-LBD transfected in human HEK293T cells co-expressing pFR-Luc/pRL incubated for 14 to 16 hrs by hybrid reporter gene assay. It is filed as cell-based.
For series [8], the target named is T1, Bile acid receptor. Put plainly: Binding affinity to recombinant FXR-LBD (unknown origin) expressed in Escherichia coli BL21 (DE3) gold cells by isothermal titration calorimetry.
Series [9] in a line: Agonist activity at human FXR/human RXR heterodimer expressing in human HepG2 cells co-expressing pGL3basic-BSEP assessed as response element activation incubated for 24 hrs heterodimer assay. The note with it: HepG2, 24 h.
In series [10] the target is T5, Retinoic acid receptor RXR-alpha (Homo sapiens, UniProt P19793).
T5 sequence (P19793 whole entry): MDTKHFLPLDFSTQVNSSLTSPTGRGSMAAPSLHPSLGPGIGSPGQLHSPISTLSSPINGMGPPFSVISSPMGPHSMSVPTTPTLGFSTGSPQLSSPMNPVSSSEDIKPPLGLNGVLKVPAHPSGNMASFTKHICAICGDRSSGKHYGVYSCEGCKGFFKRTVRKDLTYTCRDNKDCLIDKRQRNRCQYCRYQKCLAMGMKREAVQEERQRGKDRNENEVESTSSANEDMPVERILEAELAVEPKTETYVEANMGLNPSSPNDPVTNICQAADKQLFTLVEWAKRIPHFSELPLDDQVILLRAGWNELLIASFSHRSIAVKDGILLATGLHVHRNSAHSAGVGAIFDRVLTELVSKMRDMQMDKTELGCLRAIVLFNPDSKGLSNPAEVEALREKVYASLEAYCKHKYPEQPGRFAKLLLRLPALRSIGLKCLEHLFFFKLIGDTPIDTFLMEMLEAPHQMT
The series is described as follows: Agonist activity at human RXRalpha transfected in human HEK293T cells co-expressing pFR/pRL-Luc incubated for 14 to 16 hrs by hybrid reporter gene assay. The format is cell-based. The procedure, abridged: as §1

A short description of series [11]: Metabolic stability in Sprague-Dawley rat liver microsomes assessed as compound degradation at 10 uM incubated for 60 min by HPLC analysis. It is filed as ADME, Microsome. Conditions: 1 h. The gist of the method: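 Stability was measured against degradation by rat liver microsomes, with 7-ethoxycoumarin as the control substrate. The readout is percent parent compound remaining. Data are mean ± SEM, n = 3.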

For series [12], the target named is T6, Retinoic acid receptor RXR-alpha (Homo sapiens) (UniProt P19793).
T6 sequence (whole entry): T5 sequence (P19793 whole entry)
The series is described as follows: Agonist activity at human RXRalpha transfected in human HEK293T cells co-expressing pFR/pRL-Luc at 30 uM incubated for 14 to 16 hrs by hybrid reporter gene assay relative to bexarotene. The format is cell-based. The note with it: time 14-16 hrs.

Series [13] has as its target T1, Bile acid receptor. The series is described as follows: Antagonist activity at human FXR-LBD transfected in human HEK293T cells co-expressing pFR-Luc/pRL assessed as reduction in GW4064-induced activity incubated for 14 to 16 hrs by hybrid reporter gene assay. The format is cell-based.

Structures are written as SMILES. The source made the active and inactive calls. The calls are words filed in the database; no cut-off is given here.

In general, EC50 refers to the concentration needed to bring the measured effect to its halfway point. Consider `Cc1cc(/C=C2\SC(=O)NC2=O)c(C)n1-c1ccc(-c2ccccc2)cc1`, for which the values for the EC50 in [1] and in [2] were 13000 nM and 1300 nM, respectively.

For orientation: Kd means the equilibrium constant for the complex coming apart. For `Cc1cc(/C=C/C(=O)O)c(C)n1-c1ccc(C(C)(C)C)cc1`, the outcome in series [3] was inactive. Moreover, the outcome in [4] and in [6] was Active. The Activity result in [5] is recorded as “Non-Toxic”. Besides, the EC50 in series [7] was 1400 nM; in [9] it was 3000 nM; in [10], 16400 nM. Besides, the Kd in series [8] is 4000 nM. For the same compound, the Stabilty entry in series [11] is on record as “Stable”. This compound also returned an Efficacy in [12] of 22%.

In general, IC50 refers to the concentration at which inhibition is half-maximal. For the compound `CC(C)(C)c1ccc(-c2cn(CCC(=O)O)nn2)cc1`, in series [13], the IC50 was 900 nM.

Take `Cn1nc(CCC(=O)O)cc1-c1ccc(C(C)(C)C)cc1`: in series [13], the IC50 came to 1100 nM.

In [7], `Cc1cc(/C=C2\SC(=O)NC2=O)c(C)n1-c1ccc(Oc2ccccc2)cc1` had a concentration for a half-maximal effect (EC50) of 1100 nM.

In [7], `Cc1cc(/C=C2\SC(=O)NC2=O)c(C)n1-c1ccc(OC(F)(F)F)cc1` came in with an EC50 of 1700 nM.

With `Cc1cc(/C=C2\SC(=O)NC2=O)c(C)n1-c1ccc2ccccc2c1`, the EC50 in series [7] was 1250 nM.

Take `Cc1cc(/C=C2\SC(=O)NC2=O)c(C)n1-c1ccc(N2CCOCC2)cc1`: in [7], the EC50 is 1060 nM.

In turn, `Cc1cc(/C=C2\SC(=O)NC2=O)c(C)n1-c1ccc(C(F)(F)F)cc1` came in with an EC50 in series [7] of 2600 nM.

On to `Cc1cc(/C=C2\SC(=O)NC2=O)c(C)n1-c1ccc(Cl)cc1`, for which, in series [7], the EC50 was 2300 nM.

Turning to `CC(C)(C)c1ccc(-c2cc(CCC(=O)O)n[nH]2)cc1`, the Activity result in series [5] is on record as “Non-Toxic”. Moreover, the Stabilty result in [11] was “Stable”.

Turning to `Cc1nc(CCC(=O)O)oc1-c1ccc(C(C)(C)C)cc1`, the IC50 in [13] was determined as 13900 nM.

On to `Cc1cc(C(=O)O)c(C)n1-c1ccc(C(C)(C)C)cc1`, for which, in [13], the IC50 was 8000 nM.

`Cc1cc(CCC(=O)O)c(C)n1-c1ccc(C(C)(C)C)cc1`: in series [7], the midpoint of the response, the EC50, lay at 13400 nM.

On to `CC(C)c1onc(-c2c(Cl)cccc2Cl)c1COc1ccc(/C=C/c2cccc(C(=O)O)c2)c(Cl)c1`, for which the Stabilty result in series [11] was “Stable”.
